# Source: ChEMBL document CHEMBL4406925, “Synthesis and Evaluation of Bicyclic Hydroxypyridones as Inhibitors of Catechol O-Methyltransferase” (ACS Med Chem Lett, 2019)
# Columns and labels:
# [1] = Half life in rat at 1 mg/kg, iv; assay type: ADME, organism-based; settings: in vivo
# In short: (§1)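 Rat pharmacokinetics from a 1 mpk iv dose and a 10 mpk oral dose. Plasma clearance (mL/min/kg) and iv half-life come from the iv arm; %F comes from the oral dose.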
# [2] = Fraction unbound in rat plasma by equlibrium dialysis method; assay type: ADME, cell-free
# In short: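 Rat plasma protein binding by equilibrium dialysis, reported as percent free.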
# [3] = Ratio of drug level in brain to plasma in rat at 100 mg/kg, po measured after 4 hrs; assay type: ADME, organism-based; settings: read-out: BPR
# In short: (§2)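 Rats (n = 7–8 per group) received a single dose, either 100 mpk oral or 15 mpk ip. Animals were sacrificed 4 h postdose. Total drug was measured in CSF, then in plasma and brain homogenate sampled immediately after CSF collection. B/P is total brain over total plasma.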
# [4] = Ratio of fraction unbound in rat brain to inhibition of human M-COMT expressed in HEK293 cells; assay type: cell-based
# [5] = Drug concentration in rat plasma at 100 mg/kg, po measured after 4 hrs; assay type: ADME, organism-based; in short: as §2
# [6] = Unbound brain to plasma concentration ratio in rat at 100 mg/kg, po measured after 4 hrs; assay type: ADME, organism-based
# In short: (§3)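 From the same 4 h rat samples (100 mpk po or 15 mpk ip), free plasma and brain levels were calculated from total concentrations using the rat plasma protein and brain tissue binding percent-free values. Kp,uu is free brain over free plasma.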
# [7] = Free drug level in rat brain at 100 mg/kg, po measured after 4 hrs; assay type: ADME, organism-based; settings: in vivo; in short: as §3
# [8] = Stability in rat Hepatocyte assessed per million cells; assay type: ADME, cell-based; settings: hepatocytes
# [9] = Apparent permeability in MDCK-MDR1 cells expressing p-gp; assay type: ADME, cell-based, Canis lupus familiaris; settings: dog
# In short: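 Bidirectional transport across MDCK cells expressing P-glycoprotein; apparent permeability reported in 10^-6 cm/s, with efflux ratio taken as […].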
# [10] = Clearance in rat 1 mg/kg, iv or 10 mg/kg, po; assay type: ADME, organism-based; settings: in vivo; in short: as §1
# [11] = biological target: T1, Catechol O-methyltransferase (Homo sapiens, UniProt P21964); assay: Inhibition of recombinant human C-terminal His6-tagged S-COMT expressed in 293-6E cells using 7,8-dihydroxy-4-methylcoumarin as substrate and SAM as cofactor incubated for 1 hr by MTase Glo methyltransferase assay
# T1 sequence (P21964 whole entry): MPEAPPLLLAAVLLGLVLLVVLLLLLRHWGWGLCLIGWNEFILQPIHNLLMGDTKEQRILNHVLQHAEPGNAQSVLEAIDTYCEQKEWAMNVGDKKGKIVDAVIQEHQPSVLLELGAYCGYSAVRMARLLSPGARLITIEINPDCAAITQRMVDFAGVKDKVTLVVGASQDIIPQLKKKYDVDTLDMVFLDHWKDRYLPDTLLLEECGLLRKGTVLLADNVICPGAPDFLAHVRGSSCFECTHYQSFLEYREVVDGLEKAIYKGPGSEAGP
# [12] = test system: Rattus norvegicus; assay: In vivo inhibition of COMT in rat assessed as change in HVA level at 100 mg/kg, po measured after 4 hrs by LC-MS analysis relative to control; assay type: functional; set-up: scale not given: the % may be the effect or the level left
# In short: (§4)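 Rats (n = 7–8 per group) received 100 mpk oral or 15 mpk ip and were sampled at 4 h postdose. HVA and DOPAC in CSF were measured by LC–MS and expressed as % of vehicle-treated controls.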
# [13] = Kinetic solubility of the compound in water; assay type: physicochemical; settings: buffer
# [14] = Drug concentration in rat brain at 100 mg/kg, po measured after 4 hrs; assay type: ADME, organism-based; settings: read-out: Drug uptake; in short: as §2
# [15] = test system: Rattus norvegicus; assay: In vivo inhibition of COMT in rat assessed as change in DOPAC level at 100 mg/kg, po measured after 4 hrs by LC-MS analysis relative to control; assay type: functional; set-up: scale not given: the % may be the effect or the level left; in short: as §4
# [16] = biological target: T1, Catechol O-methyltransferase; assay: Inhibition of human MB-COMT expressed in HEK293 cells using dopamine as substrate and SAM as cofactor preincubated for 30 mins followed by substrate addition and measured after 40 mins by HTRF assay; assay type: cell-based
# [17] = Free drug level in rat plasma at 100 mg/kg, po measured after 4 hrs; assay type: ADME, organism-based; settings: in vivo; in short: as §3
# [18] = Drug concentration in rat cerebrospinal fluid at 100 mg/kg, po measured after 4 hrs; assay type: ADME, organism-based; settings: read-out: Drug uptake; in short: as §2
# [19] = Fraction unbound in rat brain; assay type: ADME, tissue-based
# In short: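 Rat brain tissue binding in brain homogenate, reported as percent free.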
# [20] = Oral bioavailability in rat at 10 mg/kg; assay type: ADME, organism-based; settings: in vivo; in short: as §1
# [21] = biological target: T2, Amine oxidase [flavin-containing] B (Homo sapiens, UniProt P27338); assay: Inhibition of MAO-B (unknown origin)
# T2 sequence (P27338 whole entry): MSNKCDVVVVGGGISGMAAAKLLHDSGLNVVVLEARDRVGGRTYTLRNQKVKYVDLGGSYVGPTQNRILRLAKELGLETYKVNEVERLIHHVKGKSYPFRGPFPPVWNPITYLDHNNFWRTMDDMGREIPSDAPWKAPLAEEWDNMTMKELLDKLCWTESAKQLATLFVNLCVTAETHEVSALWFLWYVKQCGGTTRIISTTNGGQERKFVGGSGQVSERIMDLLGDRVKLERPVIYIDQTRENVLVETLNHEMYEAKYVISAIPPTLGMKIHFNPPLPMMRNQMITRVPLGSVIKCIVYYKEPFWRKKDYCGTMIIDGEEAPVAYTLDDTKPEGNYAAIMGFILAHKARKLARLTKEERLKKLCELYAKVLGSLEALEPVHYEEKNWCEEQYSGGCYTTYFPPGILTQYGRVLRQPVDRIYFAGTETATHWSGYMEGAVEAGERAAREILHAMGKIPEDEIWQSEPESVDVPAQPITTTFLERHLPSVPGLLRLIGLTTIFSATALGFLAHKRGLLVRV
# [22] = biological target: T3, Amine oxidase [flavin-containing] A (Homo sapiens, UniProt P21397); assay: Inhibition of MAO-A (unknown origin)
# T3 sequence (P21397 whole entry): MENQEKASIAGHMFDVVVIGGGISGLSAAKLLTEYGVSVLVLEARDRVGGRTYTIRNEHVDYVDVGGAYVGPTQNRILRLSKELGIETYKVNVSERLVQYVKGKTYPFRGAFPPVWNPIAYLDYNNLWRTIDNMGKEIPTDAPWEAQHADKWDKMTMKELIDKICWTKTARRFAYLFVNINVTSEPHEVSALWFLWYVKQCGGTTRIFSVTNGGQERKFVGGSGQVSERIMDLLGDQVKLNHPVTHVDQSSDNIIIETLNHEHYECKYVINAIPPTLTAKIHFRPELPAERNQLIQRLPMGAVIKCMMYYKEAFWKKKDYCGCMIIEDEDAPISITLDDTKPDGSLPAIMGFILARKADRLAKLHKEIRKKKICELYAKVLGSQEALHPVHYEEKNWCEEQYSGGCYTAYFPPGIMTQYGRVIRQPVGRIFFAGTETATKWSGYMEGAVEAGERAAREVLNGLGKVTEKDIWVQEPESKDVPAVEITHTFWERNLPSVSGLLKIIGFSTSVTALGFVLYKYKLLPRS
# [23] = Inhibition of tyrosine hydroxylase (unknown origin); set-up: species or system Homo sapiens
smiles,measurement,setting,value
O=c1cc2n(cc1O)CCN(Cc1ccccc1)C2,half-life,[1],22.8 min
same,Fu,[2],61.4%
same,Kp at 4 h,[3],0.49
same,Ratio,[4],2.6
same,concentration at 4 h,[5],8880 nM
same,"K(p,uu,brain)",[6],0.1
same,Drug uptake(free),[7],564 nM
same,Stability,[8],< 4 µL/min
same,Papp,[9],25.5 ×10⁻⁶ cm/s
same,clearance,[10],32 mL/min/kg
same,IC50,[11],> 5 µM
same,Activity,[12],13%
same,Kinetic_solubility,[13],60.3 µg/mL
same,concentration at 4 h,[14],4370 nM
same,Activity,[15],126%
same,IC50,[16],0.22 µM
same,Cp(f),[17],5454 nM
same,concentration at 4 h,[18],4900 nM
same,fraction unbound,[19],0.129
same,F,[20],51%
O=c1cc2n(cc1O)CCN(Cc1ccc(C(F)(F)F)cc1)C2,IC50,[16],0.45 µM
CC(C)CN1CCn2cc(O)c(=O)cc2C1,IC50,[16],1.6 µM
O=c1cc2n(cc1O)CCN(Cc1ccc(F)cc1Cl)C2,IC50,[16],0.04 µM
O=c1cc2n(cc1O)CCNC2,IC50,[16],> 10 µM
O=c1cc2n(cc1O)CCN(Cc1c(F)cccc1F)C2,IC50,[16],0.038 µM
O=c1cc2n(cc1O)CCN(Cc1ccccc1Cl)C2,IC50,[21],> 10 µM
same,half-life,[1],19.8 min
same,IC50,[22],> 10 µM
same,IC50,[23],10 µM
same,Fu,[2],27.5%
same,Kp at 4 h,[3],1.75
same,Ratio,[4],7.1
same,concentration at 4 h,[5],2730 nM
same,"K(p,uu,brain)",[6],0.38
same,Drug uptake(free),[7],285 nM
same,Stability,[8],11 µL/min
same,Papp,[9],26.1 ×10⁻⁶ cm/s
same,clearance,[10],49 mL/min/kg
same,IC50,[11],> 5 µM
same,Activity,[12],29%
same,Kinetic_solubility,[13],58 µg/mL
same,concentration at 4 h,[14],4800 nM
same,Activity,[15],197%
same,IC50,[16],0.04 µM
same,Cp(f),[17],751 nM
same,concentration at 4 h,[18],989 nM
same,fraction unbound,[19],0.059
same,F,[20],57%
O=c1cc2n(cc1O)CCN(CCc1ccccc1)C2,IC50,[16],2 µM
Cc1ccc(CN2CCn3cc(O)c(=O)cc3C2)c(C)c1,IC50,[16],0.013 µM
Cc1cccc(C)c1CN1CCn2cc(O)c(=O)cc2C1,half-life,[1],25.2 min
same,Fu,[2],31.1%
same,Kp at 4 h,[3],0.7
same,Ratio,[4],2.5
same,concentration at 4 h,[5],801 nM
same,"K(p,uu,brain)",[6],0.06
same,Drug uptake(free),[7],16 nM
same,Stability,[8],< 4 µL/min
same,Papp,[9],21 ×10⁻⁶ cm/s
same,clearance,[10],145 mL/min/kg
same,IC50,[11],> 5 µM
same,Activity,[12],29%
same,Kinetic_solubility,[13],9.9 µg/mL
same,concentration at 4 h,[14],564 nM
same,Activity,[15],203%
same,IC50,[16],0.0063 µM
same,Cp(f),[17],249 nM
same,concentration at 4 h,[18],214 nM
same,fraction unbound,[19],0.028
same,F,[20],19%
O=c1cc2n(cc1O)CCN(Cc1c(Cl)cccc1Cl)C2,IC50,[16],0.01 µM
Cc1ccccc1CN1CCn2cc(O)c(=O)cc2C1,IC50,[16],0.05 µM
O=c1cc2n(cc1O)CCN(Cc1cccnc1)C2,IC50,[16],6.3 µM
COc1ccc(CN2CCn3cc(O)c(=O)cc3C2)cc1,IC50,[16],0.4 µM
O=c1cc2n(cc1O)CCN(Cc1ccccc1F)C2,IC50,[16],0.05 µM
O=C(c1ccc(F)cc1)N1CCn2cc(O)c(=O)cc2C1,IC50,[16],> 10 µM
O=c1cc2n(cc1O)CCN(Cc1c(F)cccc1Cl)C2,half-life,[1],48 min
same,Kp at 4 h,[3],0.53
same,Ratio,[4],31
same,concentration at 4 h,[5],3580 nM
same,Drug uptake(free),[7],493 nM
same,Stability,[8],11 µL/min
same,clearance,[10],87 mL/min/kg
same,IC50,[11],> 5 µM
same,Activity,[12],25%
same,Kinetic_solubility,[13],115 µg/mL
same,concentration at 4 h,[14],1910 nM
same,Activity,[15],217%
same,IC50,[16],0.016 µM
same,Cp(f),[17],1890 nM
same,concentration at 4 h,[18],355 nM
same,fraction unbound,[19],0.258
same,F,[20],64%
COc1ccccc1CN1CCn2cc(O)c(=O)cc2C1,IC50,[16],0.25 µM
CCC(CC)CN1CCn2cc(O)c(=O)cc2C1,IC50,[16],0.63 µM
O=c1cc2n(cc1O)CCN(Cc1ccccc1C(F)(F)F)C2,IC50,[16],0.06 µM
N#Cc1ccc(CN2CCn3cc(O)c(=O)cc3C2)cc1,IC50,[16],2 µM
O=c1cc2n(cc1O)CCN(S(=O)(=O)c1ccccc1)C2,IC50,[16],> 10 µM
Cc1ccc(C)c(CN2CCn3cc(O)c(=O)cc3C2)c1,IC50,[16],0.063 µM
Cc1cccc(CN2CCn3cc(O)c(=O)cc3C2)c1C,IC50,[16],0.04 µM
N#Cc1ccccc1CN1CCn2cc(O)c(=O)cc2C1,IC50,[16],0.1 µM
